Experimental data taken from ChEMBL document CHEMBL2146394, “Design and synthesis of pyrrolo[3,2-d]pyrimidine HER2/EGFR dual inhibitors: improvement of the physicochemical and pharmacokinetic profiles for potent in vivo anti-tumor efficacy” (Bioorg Med Chem, 2012).

Key:
BT-474 [1] = test: Growth inhibition of HER2 over-expressing human BT474 cells after 5 days; assay type: functional; details: BT-474, 120 h
In short: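 BT-474 cells kept in RPMI 1640 with 10% heat-inactivated FBS. Seeded at 3×10⁴ cells/well and allowed to attach overnight. Treated continuously with compound for 5 days. Live cells counted with a particle analyzer; GI₅₀ derived.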

[2] = Metabolic stability in mouse hepatic microsomes at 1 umol/L after 20 mins; assay type: ADME; details: liver microsomes, read-out: Stability
[3] = Metabolic stability in human hepatic microsomes at 1 umol/L after 20 mins; assay type: ADME; details: liver microsomes, read-out: Stability
In short: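 Human liver microsomes (0.2 mg/mL protein) with 1 µmol/L compound in 50 mmol/L phosphate pH 7.4 plus an NADPH-generating system (glucose-6-phosphate, β-NADP⁺, G6PDH, MgCl₂). Incubated at 37 °C for 0 and 20 min, stopped with acetonitrile, duplicates. Remaining compound measured by HPLC with photodiode array detection.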

[4] = target: Receptor tyrosine-protein kinase erbB-2 (Homo sapiens, UniProt P04626); test: Inhibition of human N-terminal DYKDDDD tagged HER2 cytoplasmic domain amino acid 676 to 1255 expressed in baculovirus after 5 mins by scintillation counter
Chain of Receptor tyrosine-protein kinase erbB-2 (P04626 whole entry, the tested form may be a part): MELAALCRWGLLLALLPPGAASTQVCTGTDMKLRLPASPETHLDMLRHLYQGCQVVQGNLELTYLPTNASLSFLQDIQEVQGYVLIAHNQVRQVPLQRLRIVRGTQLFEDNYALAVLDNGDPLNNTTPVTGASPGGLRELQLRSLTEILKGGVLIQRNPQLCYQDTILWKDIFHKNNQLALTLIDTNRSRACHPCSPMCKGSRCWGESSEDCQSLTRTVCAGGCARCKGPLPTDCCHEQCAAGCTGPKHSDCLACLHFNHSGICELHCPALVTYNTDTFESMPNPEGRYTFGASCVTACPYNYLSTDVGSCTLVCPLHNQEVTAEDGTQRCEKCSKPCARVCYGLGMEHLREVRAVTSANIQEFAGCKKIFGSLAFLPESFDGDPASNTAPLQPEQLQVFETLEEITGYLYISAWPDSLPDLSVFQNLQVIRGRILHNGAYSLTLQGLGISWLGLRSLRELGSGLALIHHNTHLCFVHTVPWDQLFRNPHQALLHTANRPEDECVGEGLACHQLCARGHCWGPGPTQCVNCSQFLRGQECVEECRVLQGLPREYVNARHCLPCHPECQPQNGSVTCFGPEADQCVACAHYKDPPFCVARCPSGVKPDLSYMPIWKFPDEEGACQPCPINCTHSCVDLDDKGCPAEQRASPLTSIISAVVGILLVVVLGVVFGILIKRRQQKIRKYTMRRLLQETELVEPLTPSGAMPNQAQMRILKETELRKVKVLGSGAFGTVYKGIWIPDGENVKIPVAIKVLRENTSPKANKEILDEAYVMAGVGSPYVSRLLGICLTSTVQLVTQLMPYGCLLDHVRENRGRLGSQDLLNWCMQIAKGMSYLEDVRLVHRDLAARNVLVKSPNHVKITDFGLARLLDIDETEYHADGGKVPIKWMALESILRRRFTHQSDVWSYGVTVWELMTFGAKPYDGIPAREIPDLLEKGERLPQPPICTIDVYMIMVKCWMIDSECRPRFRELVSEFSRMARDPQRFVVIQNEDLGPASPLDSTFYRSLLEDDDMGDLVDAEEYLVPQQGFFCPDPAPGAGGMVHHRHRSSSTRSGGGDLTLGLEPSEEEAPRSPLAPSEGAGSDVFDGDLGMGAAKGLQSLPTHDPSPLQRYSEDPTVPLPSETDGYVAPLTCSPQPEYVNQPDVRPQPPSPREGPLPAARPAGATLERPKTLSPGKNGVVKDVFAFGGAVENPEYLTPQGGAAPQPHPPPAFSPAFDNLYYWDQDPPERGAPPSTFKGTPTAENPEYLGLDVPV
In short: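 FLAG-purified HER2 cytoplasmic domain in 50 mmol/L Tris-HCl pH 7.5, 5 mmol/L MnCl₂, 0.01% Tween-20, 2 mmol/L DTT, with poly-Glu-Tyr (4:1) and [γ-³²P]ATP. Compound and enzyme preincubated 5 min at room temperature; reaction started with ATP, 10 min at room temperature. Stopped with 10% TCA, filter-harvested, washed with 3% phosphoric acid, scintillation counted.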

[5] = target: Epidermal growth factor receptor (Homo sapiens, UniProt P00533); test: Inhibition of human N-terminal DYKDDDD tagged EGFR cytoplasmic domain amino acid 669 to 1210 expressed in baculovirus after 5 mins by scintillation counter
Chain of Epidermal growth factor receptor (P00533 whole entry, the tested form may be a part): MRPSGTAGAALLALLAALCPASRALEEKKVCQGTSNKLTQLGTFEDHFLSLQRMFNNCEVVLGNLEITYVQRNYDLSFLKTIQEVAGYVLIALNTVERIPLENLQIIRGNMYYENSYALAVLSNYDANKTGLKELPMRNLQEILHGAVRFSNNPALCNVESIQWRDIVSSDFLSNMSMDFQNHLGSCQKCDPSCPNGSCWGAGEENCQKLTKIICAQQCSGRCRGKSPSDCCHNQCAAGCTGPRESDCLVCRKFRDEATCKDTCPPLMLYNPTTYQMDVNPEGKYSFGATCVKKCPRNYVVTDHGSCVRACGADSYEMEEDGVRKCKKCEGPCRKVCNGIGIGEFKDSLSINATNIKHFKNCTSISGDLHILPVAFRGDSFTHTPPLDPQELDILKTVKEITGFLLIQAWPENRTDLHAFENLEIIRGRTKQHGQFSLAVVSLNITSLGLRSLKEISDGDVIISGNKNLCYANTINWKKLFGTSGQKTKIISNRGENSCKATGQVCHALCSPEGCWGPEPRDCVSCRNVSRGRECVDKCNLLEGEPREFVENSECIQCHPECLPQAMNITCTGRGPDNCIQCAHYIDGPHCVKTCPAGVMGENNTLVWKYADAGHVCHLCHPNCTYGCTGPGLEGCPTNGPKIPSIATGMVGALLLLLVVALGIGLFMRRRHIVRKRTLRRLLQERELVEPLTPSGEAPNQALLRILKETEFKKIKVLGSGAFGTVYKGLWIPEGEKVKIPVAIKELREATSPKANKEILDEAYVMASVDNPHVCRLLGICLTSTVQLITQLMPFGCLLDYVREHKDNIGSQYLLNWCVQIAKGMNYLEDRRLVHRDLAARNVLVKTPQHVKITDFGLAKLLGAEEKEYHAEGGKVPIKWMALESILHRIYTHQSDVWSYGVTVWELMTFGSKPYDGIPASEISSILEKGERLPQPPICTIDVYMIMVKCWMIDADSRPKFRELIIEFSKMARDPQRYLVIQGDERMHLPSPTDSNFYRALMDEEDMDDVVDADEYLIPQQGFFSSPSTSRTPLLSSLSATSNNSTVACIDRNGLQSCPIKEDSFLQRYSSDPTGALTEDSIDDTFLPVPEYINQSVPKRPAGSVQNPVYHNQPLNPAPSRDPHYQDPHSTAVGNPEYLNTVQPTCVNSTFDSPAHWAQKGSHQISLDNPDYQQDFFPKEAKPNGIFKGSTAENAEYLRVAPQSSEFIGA

[6] = Apparent permeability across basolateral to apical side in human Caco2 cells at 10 umol/L; assay type: ADME, cell-based; details: Caco-2
In short: (§1)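 Confluent Caco-2 monolayers on collagen-coated polycarbonate Transwell membranes. HBSS with 10 mmol/L HEPES, 15 mmol/L glucose and 1% BSA, pH 7.3–7.5. Compound dosed at 10 µmol/L apically (A→B) or basolaterally (B→A), 37 °C, 5% CO₂. Receivers sampled at 1 and 2 h; LC/MS/MS. Papp from receiver concentration slope; duplicates.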

BT-474 [7] = test: Antitumor activity against human BT474 cells xenografted in BALB/c nu/nu mouse at 100 mg/kg, po bid administered 14 days measured on day 31 relative to control; assay type: functional
In short: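 BT-474 xenografts: 1×10⁷ cells in Matrigel implanted subcutaneously into the right flank of female BALB/c nu/nu mice. Estradiol dipropionate 0.25 mg given intramuscularly on days 0 and 7. Tumours of 200–300 mm³ used. Dosing 100 mg/kg orally bid in 0.5% methylcellulose for 14 days. Volume a×b²/2 by calipers. T/C (%) compared at day 31.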

[8] = Apparent permeability across apical to basolateral side in human Caco2 cells at 10 umol/L; assay type: ADME, cell-based; details: Caco-2; in short: as §1
[9] = Antitumor activity against human 4-1ST cells xenografted in BALB/c nu/nu mouse at 50 mg/kg, po bid administered 14 days measured on day 31 relative to control; assay type: functional
In short: (§2)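 4-1ST human gastric tumour tissue from donor animals minced and implanted subcutaneously in nude mice or nude rats. Tumours of 200–300 mm³ used. Compounds in 0.5% (w/v) methylcellulose given orally twice daily at 10 mL/kg for 14 days; control got vehicle. Doses expressed as salt-free. Caliper volume (a×b²/2) measured blind 2–3 times weekly. T/C (%) versus control; five mice or eight rats per group.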

[10] = Antitumor activity against human 4-1ST cells xenografted in BALB/c nu/nu mouse at 100 mg/kg, po bid administered 14 days measured on day 31 relative to control; assay type: functional; in short: as §2
[11] = Antitumor activity against human 4-1ST cells xenografted in F344/N jcl-rnu rat at 25 mg/kg, po bid administered 14 days measured on day 31 relative to control; assay type: functional; in short: as §2
[12] = Antitumor activity against human 4-1ST cells xenografted in F344/N jcl-rnu rat at 12.5 mg/kg, po bid administered 14 days measured on day 31 relative to control; assay type: functional; in short: as §2

Row | GI50 (BT-474 [1]) | microsomal CLint at 1 µM [2] | microsomal CLint at 1 µM [3] | IC50 [4] | IC50 [5] | Papp B→A at 10 µM [6] | Papp A→B at 10 µM [8] | SMILES | T/C (BT-474 [7]) | T/C [9] | T/C [10] | T/C [11] | T/C [12]
1 | 34 nM | 33 µL/min/mg | 30 µL/min/mg | 7.1 nM | 18 nM | – | – | CC(C(=O)NCCn1ccc2ncnc(Nc3ccc(Oc4cccc(C(F)(F)F)c4)c(Cl)c3)c21)S(C)(=O)=O (centres undefined) | – | – | – | – | –
2 | 32 nM | – | 4 µL/min/mg | 4.1 nM | 9.8 nM | – | – | CC(C(=O)NCCn1ccc2ncnc(Nc3ccc(Oc4cccc(Cl)c4)c(Cl)c3)c21)S(C)(=O)=O (centres undefined) | – | – | – | – | –
3 | 55 nM | 23 µL/min/mg | 38 µL/min/mg | 17 nM | 47 nM | 4.26 ×10⁻⁶ cm/s | 2.87 ×10⁻⁶ cm/s | CC(C)(C(=O)NCCn1ccc2ncnc(Nc3ccc(Oc4cccc(C(F)(F)F)c4)c(Cl)c3)c21)S(C)(=O)=O | 43% | – | – | – | –
4 | – | – | – | – | – | 6.87 ×10⁻⁶ cm/s | 5.05 ×10⁻⁶ cm/s | CC(C)(O)CC(=O)NCCn1ccc2ncnc(Nc3ccc(Oc4cccc(C(F)(F)F)c4)c(Cl)c3)c21 [TAK-285] | 29% | 44% | 11% | -12% | 14%

The next lines start with the compound.

Row | SMILES | GI50 (BT-474 [1]) | microsomal CLint at 1 µM [2] | microsomal CLint at 1 µM [3] | IC50 [4] | IC50 [5] | Papp B→A at 10 µM [6] | Papp A→B at 10 µM [8] | T/C (BT-474 [7]) | T/C [9] | T/C [10] | T/C [11] | T/C [12]
5 | CCS(=O)(=O)CC(=O)NCCn1ccc2ncnc(Nc3ccc(Oc4cccc(C(F)(F)F)c4)c(Cl)c3)c21 | 36 nM | 22 µL/min/mg | 26 µL/min/mg | 8.5 nM | 31 nM | – | – | – | – | – | – | –
6 | CC(C)(C)S(=O)(=O)CC(=O)NCCn1ccc2ncnc(Nc3ccc(Oc4cccc(C(F)(F)F)c4)c(Cl)c3)c21 | 36 nM | 31 µL/min/mg | 45 µL/min/mg | 14 nM | 56 nM | – | – | – | – | – | – | –
